In article PMC11406440 (Food and chemical toxicology : an international journal …, 2024):

Tests used:
liver = experiment: Liver gene expression; assay type: in vivo, B6C3F1 mice
Method in brief: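 Mice were dosed daily on both ears (25 μl/ear; acetone vehicle or 1.25, 2.5, 5% w/v) for 28 days. Half an ear pinna or the caudate liver lobe was homogenized in Buffer RLT, and total RNA was column-isolated with DNase treatment. TaqMan qPCR gave relative fold change (2−ΔΔCT) versus vehicle controls, normalized to β-actin. Liver used 4–5 mice/group, one-way ANOVA/Dunnett or Kruskal-Wallis/Dunn.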

spleen cells = experiment: Spleen immune phenotyping by flow cytometry; assay type: in vivo, B6C3F1 mice; conditions: 28 days; for Spleen B-cells frequency / Spleen B-cells number / Spleen CD4+ frequency / Spleen CD4+ number / Spleen CD8+ frequency / Spleen CD8+ number / Spleen CD11b + Ly6C+ frequency / Spleen CD11b + Ly6C+ number / Spleen CD11b + Ly6C- frequency / Spleen CD11b + Ly6C- number / Spleen CD11b+ frequency / Spleen CD11b+ number / Spleen CD86 B-cells / Spleen CD86 DCs / Spleen Cellularity / Spleen Dendritic Cells frequency / Spleen Dendritic Cells number / Spleen MHCII B-cells / Spleen MHCII DCs / Spleen NK frequency / Spleen NK number / Spleen Neutrophils frequency / Spleen Neutrophils number: mean ± SE
Method in brief: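 Female B6C3F1 mice (5/group) received 25 μl/ear of acetone vehicle or 1.25, 2.5 or 5% w/v test compound on the dorsal surface of each ear, once daily for 28 days. They were euthanized about 24 h later. Single-cell suspensions were made from both auricular dLNs, half a spleen or one ear pinna. Cells were Fc-blocked (anti-CD16/32), stained with surface antibody cocktails and acquired on an LSR II, with FMO gating controls.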

spleen = experiment: Spleen gene expression; assay type: in vivo, B6C3F1 mice; conditions: PFHxS dermal, 28 days
Method in brief: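 Spleens came from female B6C3F1 mice given acetone vehicle or test compound (1.25–5% w/v, 25 μl/ear, both ears) daily for 28 days and necropsied about 24 h after the last dose. Gene expression was measured by qPCR and expressed as mean fold change relative to vehicle, with 5 mice/group. Significance used one-way ANOVA with Dunnett's or Kruskal-Wallis with Dunn's post-test.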

mice = conditions: 7 days of 10 mg/kg oral exposure; ref Das et al., 2017; cited from earlier work
Deer mice = conditions: oral gavage for 28-days, 7 and 14 mg/kg/d; ref Narizzano et al., 2023; cited from earlier work
B6C3F1 mice = experiment: Serum chemistries after 28-day dermal exposure; assay type: in vivo; conditions: 28 days
Method in brief: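 After 28 daily ear applications (25 μl/ear; acetone or 1.25, 2.5, 5% w/v), blood was taken by cardiac puncture about 24 h post-dose. Serum was separated by centrifugation and frozen at −20 °C, then run on a Catalyst DX chemistry analyzer for ALKP, BUN, glucose, cholesterol and ALT. There were 4–5 mice/group, with one-way ANOVA and Dunnett's post-test versus vehicle.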

NK cell function = experiment: NK assay; assay type: in vivo, mice; conditions: any effector to target ratios
[1] = PFHxS exposure, 28 days (discussion, approximate)
[2] = all three concentrations of PFHxS, 28 days

With O=S(=O)(O)C(F)(F)C(F)(F)C(F)(F)C(F)(F)C(F)(F)C(F)(F)F [PFHxS, Perfluorohexane sulfonic acid] the “Liver Cyp7a1 gene expression” value (liver; 1.25% PFHxS, 28 days) was “Decreases”, the “Liver Pparδ gene expression” value (liver; 1.25% and 2.5% PFHxS, 28 days) was “decrease” and the “Liver Pparγ gene expression” value (liver; 1.25% and 5% PFHxS, 28 days) was “increase”. The “Liver Pparα gene expression” value (liver; 1.25-5% PFHxS, 28 days) was “No change”, the “Liver Apoa1 gene expression” value (liver; 2.5% PFHxS, 28 days) was “Decreases” and the “Liver Serpine1 gene expression, fold increase” value (liver; 2.5% PFHxS, 28 days) was 52 fold. For the same molecule, the “Liver Acox1 gene expression, fold increase” value (liver; 5% PFHxS, 28 days) was 6.7 fold, the “Liver Avpr1a gene expression” value (liver; 5% PFHxS, 28 days) was “Decreases” and the “Liver Cd36 gene expression, fold increase” value (liver; 5% PFHxS, 28 days) was 23 fold. The “Liver Cpt1b gene expression, fold increase” value (liver; 5% PFHxS, 28 days) was 33 fold, the “Liver Cyp4a10 gene expression, fold increase” value (liver; 5% PFHxS, 28 days) was 22 fold and the “Liver Ehhadh gene expression, fold increase” value (liver; 5% PFHxS, 28 days) was 61 fold. For the same molecule, the “Liver Lpl gene expression, fold increase” value (liver; 5% PFHxS, 28 days) was 30 fold, the “Liver Pla2g12a gene expression, fold increase” value (liver; 5% PFHxS, 28 days) was 16 fold and the “Liver Acox1 gene expression, fold increase” value (liver; [1]) was ~ 6 fold. For the same molecule, the “Liver Ehhadh gene expression, fold increase” value (liver; [1]) was ~ 50 fold, the “Liver Cd36 gene expression, fold increase” value (liver; [2]) was ~ 25 fold and the “Liver Lpl gene expression, fold increase” value (liver; [2]) was ~ 25 fold. For the same molecule, the “Spleen B-cells frequency” value (spleen cells; 1.25% PFHxS) was 31.48 ± 0.59%, the “Spleen B-cells number” value (spleen cells; 1.25% PFHxS) was 2.50 ± 0.38 x 10^7 and the “Spleen CD4+ frequency” value (spleen cells; 1.25% PFHxS) was 24.60 ± 0.70%. The “Spleen CD4+ number” value (spleen cells; 1.25% PFHxS) was 1.95 ± 0.30 x 10^7, the “Spleen CD8+ frequency” value (spleen cells; 1.25% PFHxS) was 15.12 ± 0.73% and the “Spleen CD8+ number” value (spleen cells; 1.25% PFHxS) was 11.70 ± 1.45 x 10^6. The “Spleen CD11b + Ly6C+ frequency” value (spleen cells; 1.25% PFHxS) was 1.11 ± 0.09%, the “Spleen CD11b + Ly6C+ number” value (spleen cells; 1.25% PFHxS) was 9.05 ± 1.59 x 10^5 and the “Spleen CD11b + Ly6C- frequency” value (spleen cells; 1.25% PFHxS) was 2.63 ± 0.16 %. For the same molecule, the “Spleen CD11b + Ly6C- number” value (spleen cells; 1.25% PFHxS) was 21.00 ± 3.46 x 10^5, the “Spleen CD11b+ frequency” value (spleen cells; 1.25% PFHxS) was 3.90 ± 0.21% and the “Spleen CD11b+ number” value (spleen cells; 1.25% PFHxS) was 3.13 ± 0.51 x 10^6. For the same molecule, the “Spleen CD86 B-cells” value (spleen cells; 1.25% PFHxS) was 341.20 ± 16.00 MFI, the “Spleen CD86 DCs” value (spleen cells; 1.25% PFHxS) was 1733.80 ± 46.13 MFI and the “Spleen Cellularity” value (spleen cells; 1.25% PFHxS) was 7.91 ± 1.16 x 10^7. For the same molecule, the “Spleen Dendritic Cells frequency” value (spleen cells; 1.25% PFHxS) was 3.33 ± 0.32%, the “Spleen Dendritic Cells number” value (spleen cells; 1.25% PFHxS) was 2.70 ± 0.48 x 10^6 and the “Spleen MHCII B-cells” value (spleen cells; 1.25% PFHxS) was 1334.60 ± 89.70 MFI. For the same molecule, the “Spleen MHCII DCs” value (spleen cells; 1.25% PFHxS) was 4141.40 ± 112.06 MFI, the “Spleen NK frequency” value (spleen cells; 1.25% PFHxS) was 2.52 ± 0.17% and the “Spleen NK number” value (spleen cells; 1.25% PFHxS) was 20.00 ± 3.26 x 10^5. The “Spleen Neutrophils frequency” value (spleen cells; 1.25% PFHxS) was 1.76 ± 0.14%, the “Spleen Neutrophils number” value (spleen cells; 1.25% PFHxS) was 14.00 ± 2.38 x 10^5 and the “Spleen eosinophils frequency and number” value (spleen cells; 1.25%, 2.5%, 5% PFHxS) was “decrease”. For the same molecule, the “Spleen B-cells frequency” value (spleen cells; 2.5% PFHxS) was 32.48 ± 0.37%, the “Spleen B-cells number” value (spleen cells; 2.5% PFHxS) was 1.62 ± 0.19 x 10^7 and the “Spleen CD4+ frequency” value (spleen cells; 2.5% PFHxS) was 26.26 ± 0.79 %. For the same molecule, the “Spleen CD4+ number” value (spleen cells; 2.5% PFHxS) was 1.30 ± 0.13 x 10^7, the “Spleen CD8+ frequency” value (spleen cells; 2.5% PFHxS) was 16.74 ± 0.56 % and the “Spleen CD8+ number” value (spleen cells; 2.5% PFHxS) was 8.25 ± 0.73 x 10^6. For the same molecule, the “Spleen CD11b + Ly6C+ frequency” value (spleen cells; 2.5% PFHxS) was 0.72 ± 0.11 %, the “Spleen CD11b + Ly6C+ number” value (spleen cells; 2.5% PFHxS) was 3.77 ± 0.85 x 10^5 and the “Spleen CD11b + Ly6C- frequency” value (spleen cells; 2.5% PFHxS) was 2.21 ± 0.13 %. For the same molecule, the “Spleen CD11b + Ly6C- number” value (spleen cells; 2.5% PFHxS) was 11.20 ± 1.52 x 10^5, the “Spleen CD11b+ frequency” value (spleen cells; 2.5% PFHxS) was 3.07 ± 0.21 % and the “Spleen CD11b+ number” value (spleen cells; 2.5% PFHxS) was 1.56 ± 0.24 x 10^6. The “Spleen CD86 B-cells” value (spleen cells; 2.5% PFHxS) was 280.80 ± 10.49 MFI, the “Spleen CD86 DCs” value (spleen cells; 2.5% PFHxS) was 1677.40 ± 60.65 MFI and the “Spleen Cellularity” value (spleen cells; 2.5% PFHxS) was 4.99 ± 0.55 x 10^7. For the same molecule, the “Spleen Dendritic Cells frequency” value (spleen cells; 2.5% PFHxS) was 3.36 ± 0.48%, the “Spleen Dendritic Cells number” value (spleen cells; 2.5% PFHxS) was 1.71 ± 0.33 x 10^6 and the “Spleen MHCII B-cells” value (spleen cells; 2.5% PFHxS) was 1235.60 ± 111.64 MFI. The “Spleen MHCII DCs” value (spleen cells; 2.5% PFHxS) was 4003.00 ± 145.61 MFI, the “Spleen NK frequency” value (spleen cells; 2.5% PFHxS) was 2.19 ± 0.06 % and the “Spleen NK number” value (spleen cells; 2.5% PFHxS) was 10.90 ± 1.04 x 10^5. For the same molecule, the “Spleen Neutrophils frequency” value (spleen cells; 2.5% PFHxS) was 1.69 ± 0.21%, the “Spleen Neutrophils number” value (spleen cells; 2.5% PFHxS) was 8.87 ± 2.15 x 10^5 and the “Spleen B-cells frequency” value (spleen cells; 5% PFHxS) was 30.06 ± 0.55 %. For the same molecule, the “Spleen B-cells number” value (spleen cells; 5% PFHxS) was 1.11 ± 0.15 x 10^7, the “Spleen CD4+ frequency” value (spleen cells; 5% PFHxS) was 26.90 ± 0.70 % and the “Spleen CD4+ number” value (spleen cells; 5% PFHxS) was 0.99 ± 0.12 x 10^7. For the same molecule, the “Spleen CD8+ frequency” value (spleen cells; 5% PFHxS) was 18.12 ± 0.59 %, the “Spleen CD8+ number” value (spleen cells; 5% PFHxS) was 6.58 ± 0.73 x 10^6 and the “Spleen CD11b + Ly6C+ frequency” value (spleen cells; 5% PFHxS) was 0.68 ± 0.13 %. For the same molecule, the “Spleen CD11b + Ly6C+ number” value (spleen cells; 5% PFHxS) was 2.52 ± 0.56 x 10^5, the “Spleen CD11b + Ly6C- frequency” value (spleen cells; 5% PFHxS) was 1.69 ± 0.13 % and the “Spleen CD11b + Ly6C- number” value (spleen cells; 5% PFHxS) was 6.28 ± 0.91 x 10^5. For the same molecule, the “Spleen CD11b+ frequency” value (spleen cells; 5% PFHxS) was 2.49 ± 0.24 %, the “Spleen CD11b+ number” value (spleen cells; 5% PFHxS) was 0.93 ± 0.15 x 10^6 and the “Spleen CD86 B-cells” value (spleen cells; 5% PFHxS) was 302.60 ± 14.79 MFI. For the same molecule, the “Spleen CD86 DCs” value (spleen cells; 5% PFHxS) was 1754.60 ± 67.69 MFI, the “Spleen Cellularity” value (spleen cells; 5% PFHxS) was 3.68 ± 0.45 x 10^7 and the “Spleen Dendritic Cells frequency” value (spleen cells; 5% PFHxS) was 3.34 ± 0.31%. For the same molecule, the “Spleen Dendritic Cells number” value (spleen cells; 5% PFHxS) was 1.26 ± 0.20 x 10^6, the “Spleen MHCII B-cells” value (spleen cells; 5% PFHxS) was 1093.20 ± 94.51 MFI and the “Spleen MHCII DCs” value (spleen cells; 5% PFHxS) was 3854.60 ± 88.79 MFI. The “Spleen NK frequency” value (spleen cells; 5% PFHxS) was 1.71 ± 0.17 %, the “Spleen NK number” value (spleen cells; 5% PFHxS) was 6.35 ± 0.96 x 10^5 and the “Spleen Neutrophils frequency” value (spleen cells; 5% PFHxS) was 2.51 ± 0.34 %. For the same molecule, the “Spleen Neutrophils number” value (spleen cells; 5% PFHxS) was 9.14 ± 1.54 x 10^5, the “Spleen Abcg1 gene expression” value (spleen) was “increased” and the “Spleen Chac1 gene expression” value (spleen) was “increased”. For the same molecule, the “Spleen Crim1 gene expression” value (spleen) was “increased”, the “Spleen Ctse gene expression” value (spleen) was “decrease” and the “Spleen Fbxo38 gene expression” value (spleen) was “increased”. For the same molecule, the “Spleen Id1 gene expression” value (spleen) was “increased”, the “Spleen Il-10 gene expression” value (spleen) was “increased” and the “Spleen Tlr5 gene expression” value (spleen) was “increased”. The “Spleen Tlr6 gene expression” value (spleen) was “increased”, the “Spleen Tlr7 gene expression” value (spleen) was “increased” and the “Spleen Tlr8 gene expression” value (spleen) was “increased”. The “Increase in liver weight” value (mice) was ~ 60%, the PFC formation (Deer mice) was “reduction” and the “Serum ALT fold increase” value (B6C3F1 mice; 1.25% PFHxS dermal) was 3.66 fold. For the same molecule, the “Serum ALKP fold increase” value (B6C3F1 mice; 2.5% PFHxS dermal) was 2.11 fold, the “Serum ALT fold increase” value (B6C3F1 mice; 2.5% PFHxS dermal) was 2.9 fold and the “Serum BUN change” value (B6C3F1 mice; 2.5 and 5% PFHxS dermal) was “decreased”. The Serum cholesterol change (B6C3F1 mice; 2.5 and 5% PFHxS dermal) was “decreased”, the “Serum ALKP fold increase” value (B6C3F1 mice; 5% PFHxS dermal) was 2.61 fold and the “Serum ALKP increase” value (B6C3F1 mice; 5% PFHxS dermal) was 161%. For the same molecule, the “Serum ALT fold increase” value (B6C3F1 mice; 5% PFHxS dermal) was 4.6 fold, the “Serum ALT increase” value (B6C3F1 mice; 5% PFHxS dermal) was 360% and the Serum cholesterol decrease (B6C3F1 mice; 5% PFHxS dermal) was 43%. The Serum glucose decrease (B6C3F1 mice; 5% PFHxS dermal) was 58%, the “Serum urea nitrogen (BUN) decrease” value (B6C3F1 mice; 5% PFHxS dermal) was 34% and the Serum glucose change (B6C3F1 mice; all three PFHxS concentrations (1.25, 2.5, 5%)) was “decreased”. The NK cell function (NK cell function) was “No significant decreases”.
